Active and inactive are the calls of the source. The calls are words filed in the database; no cut-off is given here.
How the values were obtained:
[1] = Displacement of [3H]batrachotoxinin from rat brain voltage-gated sodium ion channel site 2 after 60 mins by scintillation counting analysis
D(2) dopamine receptor = D(2) dopamine receptor (Homo sapiens, UniProt P14416); experiment: Displacement of [3H]7-OH-DPAT from recombinant human D2s receptor after 60 mins by scintillation counting analysis
[2] = target: Muscarinic acetylcholine receptor M1 (Homo sapiens, UniProt P11229); experiment: Displacement of [3H]pirenzepine from recombinant human M1 receptor after 60 mins by scintillation counting analysis
[3] = target: 3',5'-cyclic-AMP phosphodiesterase 4D (Homo sapiens, UniProt Q08499); experiment: Activity at human recombinant PDE4D2 using [3H]cAMP as substrate measured after 20 mins by scintillation counting analysis
[4] = target: Kappa-type opioid receptor (Homo sapiens, UniProt P41145); experiment: Displacement of [3H]U69593 from recombinant human KOR after 60 mins by scintillation counting analysis
Cytochrome P450 1A2 = Cytochrome P450 1A2 (Homo sapiens, UniProt P05177); experiment: Induction of CYP1A2 in human HepaRG cells at 10 uM measured after 24 hrs by qRT-PCR analysis relative to omeprazole; format: ADME, cell-based; settings: hepatocytes
Procedure, shortened: (§1)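 Cryopreserved HepaRG cells were plated on collagen I in Williams' E medium with GlutaMAX. On day 4 they were treated with 10 μM compound in serum-free induction medium for 24 h at 37 °C; the vehicle was 1% DMSO. Positive controls were omeprazole 50 μM (CYP1A2), phenobarbital 1 mM (CYP2B6) and rifampicin 10 μM (CYP3A4). mRNA was read by TaqMan qPCR with GAPDH as reference, using ΔΔCt, and expressed as % of the positive control.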

Cytochrome P450 3A4 = Cytochrome P450 3A4 (Homo sapiens, UniProt P08684); experiment: Induction of CYP3A4 in human HepaRG cells at 10 uM measured after 24 hrs by qRT-PCR analysis relative to rifampicin; format: ADME, cell-based; settings: hepatocytes
Procedure, shortened: as §1, with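 “GlutaMAX.” for “GlutaMAX. On day 4 they were treated with 10 μM compound in serum-free induction medium for 24 h at 37 °C; the vehicle was 1% DMSO.”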

Histamine H1 receptor = Histamine H1 receptor (Homo sapiens, UniProt P35367); experiment: Displacement of [3H]pyrilamine from recombinant human H1 receptor after 60 mins by scintillation counting analysis
[5] = Displacement of [125I]alpha-dendrotoxin from rat brain voltage-gated potassium ion channel after 60 mins by scintillation counting analysis
Mus musculus [6] = experiment: Anti-hepatosteatosis activity in ethanol-induced C57BL/6 mouse model of hepatic steatosis assessed as reduction in liver weight at 0.3 mg/kg, po administered once daily via gavage for last 2 weeks of study measured post-last dose; format: functional, organism-based
Procedure, shortened: (§2)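 Female C57BL/6J mice (9 weeks old, 19–21 g) were kept on Lieber–DeCarli liquid diet, with ethanol raised from 1 to 5% (v/v) over 15 d and then held for 4 weeks, pair-fed. Dosing was 0.03, 0.1 or 0.3 mg/kg by oral gavage once daily for the last 2 weeks, in 0.5% Na-CMC/1% NMP/0.3% Tween 80. Read-outs were Oil Red O on 10 μm liver sections imaged at 10× and liver weight normalized to brain weight. n = 6–10 per group; t test versus ethanol + vehicle.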

D(1A) dopamine receptor = D(1A) dopamine receptor (Homo sapiens, UniProt P21728); experiment: Displacement of [3H]SCH23390 from recombinant human D1 receptor after 60 mins by scintillation counting analysis
Glutamate NMDA receptor = experiment: Displacement of [3H]CGP 39653 from rat brain NMDA receptor after 60 mins by scintillation counting analysis
Mus musculus [7] = experiment: Anti-hepatosteatosis activity in ethanol-induced C57BL/6 mouse model of hepatic steatosis assessed as reduction in hepatic lipid accumulation at 0.03 to 0.3 mg/kg, po administered once daily via gavage for last 2 weeks of study measured post-last dose by oil red O staining-based light microscopic analysis; format: functional, organism-based; procedure, shortened: as §2
[8] = target: cGMP-inhibited 3',5'-cyclic phosphodiesterase 3A (Homo sapiens, UniProt Q14432); experiment: Activity at human recombinant PDE3A using [3H]cAMP as substrate measured after 15 mins by scintillation counting analysis
[9] = target: Beta-2 adrenergic receptor (Homo sapiens, UniProt P07550); experiment: Displacement of [3H](-)CGP12177 from recombinant human beta2 adrenergic receptor after 120 mins by scintillation counting analysis
[10] = Cmax in C57BL6 mouse plasma at 0.3 mg/kg, po measured at 2 hrs post dose by LC-MS/MS analysis; format: ADME, organism-based; parameters: dose 0.3 mg/kg, route oral
Procedure, shortened: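 Female C57BL6 mice, 8 weeks old, received a single oral dose of 0.3 mg/kg in 1% NMP/0.3% Tween 80 in 0.5% Na-CMC. […] Maximum observed concentrations are reported; plasma clearance and half-life come from PK analysis.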

[11] = target: Delta-type opioid receptor (Homo sapiens, UniProt P41143); experiment: Displacement of [3H]DADLE from recombinant human DOR after 60 mins by scintillation counting analysis
Histamine H2 receptor = Histamine H2 receptor (Homo sapiens, UniProt P25021); experiment: Displacement of [125I]APT from recombinant human H2 receptor after 120 mins by scintillation counting analysis
[12] = target: Voltage-dependent L-type calcium channel subunit alpha-1C (Rattus norvegicus, UniProt P22002); experiment: Displacement of [3H]nitrendipine from rat brain Cav1.2 dihydropyridine site after 90 mins by scintillation counting analysis
Voltage-dependent L-type calcium channel subunit alpha-1C, sequence (P22002 whole entry): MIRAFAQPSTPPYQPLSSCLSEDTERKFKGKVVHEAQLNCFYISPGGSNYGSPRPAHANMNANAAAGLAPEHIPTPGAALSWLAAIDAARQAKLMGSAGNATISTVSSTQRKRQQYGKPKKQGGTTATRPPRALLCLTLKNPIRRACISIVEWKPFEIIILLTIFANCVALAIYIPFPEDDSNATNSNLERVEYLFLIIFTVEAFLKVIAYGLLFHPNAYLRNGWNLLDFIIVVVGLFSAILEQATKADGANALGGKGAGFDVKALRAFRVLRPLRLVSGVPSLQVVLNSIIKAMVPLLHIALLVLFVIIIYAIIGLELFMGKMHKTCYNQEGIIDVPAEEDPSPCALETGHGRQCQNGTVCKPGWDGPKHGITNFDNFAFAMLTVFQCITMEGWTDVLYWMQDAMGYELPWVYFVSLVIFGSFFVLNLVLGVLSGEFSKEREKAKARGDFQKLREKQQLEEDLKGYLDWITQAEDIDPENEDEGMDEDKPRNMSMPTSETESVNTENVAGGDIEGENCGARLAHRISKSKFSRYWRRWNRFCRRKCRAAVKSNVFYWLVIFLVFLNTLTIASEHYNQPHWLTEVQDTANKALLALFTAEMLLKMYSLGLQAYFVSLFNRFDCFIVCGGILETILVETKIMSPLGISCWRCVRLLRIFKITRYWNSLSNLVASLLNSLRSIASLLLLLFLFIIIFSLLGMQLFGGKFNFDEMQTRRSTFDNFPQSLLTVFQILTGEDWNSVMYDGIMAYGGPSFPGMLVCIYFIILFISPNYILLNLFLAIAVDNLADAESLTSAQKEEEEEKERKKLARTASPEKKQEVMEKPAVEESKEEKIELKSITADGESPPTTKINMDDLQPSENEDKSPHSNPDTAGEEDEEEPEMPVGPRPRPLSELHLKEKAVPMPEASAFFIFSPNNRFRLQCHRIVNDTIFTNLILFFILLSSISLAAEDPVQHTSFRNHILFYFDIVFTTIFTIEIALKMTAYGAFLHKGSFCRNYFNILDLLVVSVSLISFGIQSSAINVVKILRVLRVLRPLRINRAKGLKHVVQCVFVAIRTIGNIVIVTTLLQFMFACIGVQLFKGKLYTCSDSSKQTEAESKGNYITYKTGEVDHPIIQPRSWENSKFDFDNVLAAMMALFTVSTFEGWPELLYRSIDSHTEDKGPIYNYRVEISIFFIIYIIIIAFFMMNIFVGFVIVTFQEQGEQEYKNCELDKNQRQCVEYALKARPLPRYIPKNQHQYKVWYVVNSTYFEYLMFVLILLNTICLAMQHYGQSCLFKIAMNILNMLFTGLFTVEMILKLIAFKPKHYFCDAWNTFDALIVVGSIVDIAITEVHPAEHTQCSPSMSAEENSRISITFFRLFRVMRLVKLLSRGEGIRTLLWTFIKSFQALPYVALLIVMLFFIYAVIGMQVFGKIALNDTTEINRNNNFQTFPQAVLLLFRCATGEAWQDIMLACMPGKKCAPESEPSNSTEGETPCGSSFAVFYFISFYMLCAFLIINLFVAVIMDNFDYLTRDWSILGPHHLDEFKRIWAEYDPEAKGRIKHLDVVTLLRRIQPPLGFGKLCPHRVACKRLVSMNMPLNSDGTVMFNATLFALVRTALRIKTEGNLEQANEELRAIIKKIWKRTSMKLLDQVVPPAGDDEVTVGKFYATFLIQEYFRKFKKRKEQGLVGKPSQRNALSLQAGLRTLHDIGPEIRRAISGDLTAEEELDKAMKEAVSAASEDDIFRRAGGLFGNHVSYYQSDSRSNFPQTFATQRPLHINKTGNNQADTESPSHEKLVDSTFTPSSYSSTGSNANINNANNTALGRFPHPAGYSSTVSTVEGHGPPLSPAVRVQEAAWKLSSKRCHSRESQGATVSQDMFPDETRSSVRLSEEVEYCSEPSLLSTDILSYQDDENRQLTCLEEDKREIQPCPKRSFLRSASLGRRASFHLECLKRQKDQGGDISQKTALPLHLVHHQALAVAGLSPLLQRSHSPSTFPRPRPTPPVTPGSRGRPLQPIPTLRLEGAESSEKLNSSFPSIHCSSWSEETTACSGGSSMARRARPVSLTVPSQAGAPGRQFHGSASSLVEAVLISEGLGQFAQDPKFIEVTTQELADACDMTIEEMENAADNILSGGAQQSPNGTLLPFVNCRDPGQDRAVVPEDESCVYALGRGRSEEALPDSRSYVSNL

cGMP-inhibited 3',5'-cyclic phosphodiesterase 3A, sequence (Q14432 whole entry): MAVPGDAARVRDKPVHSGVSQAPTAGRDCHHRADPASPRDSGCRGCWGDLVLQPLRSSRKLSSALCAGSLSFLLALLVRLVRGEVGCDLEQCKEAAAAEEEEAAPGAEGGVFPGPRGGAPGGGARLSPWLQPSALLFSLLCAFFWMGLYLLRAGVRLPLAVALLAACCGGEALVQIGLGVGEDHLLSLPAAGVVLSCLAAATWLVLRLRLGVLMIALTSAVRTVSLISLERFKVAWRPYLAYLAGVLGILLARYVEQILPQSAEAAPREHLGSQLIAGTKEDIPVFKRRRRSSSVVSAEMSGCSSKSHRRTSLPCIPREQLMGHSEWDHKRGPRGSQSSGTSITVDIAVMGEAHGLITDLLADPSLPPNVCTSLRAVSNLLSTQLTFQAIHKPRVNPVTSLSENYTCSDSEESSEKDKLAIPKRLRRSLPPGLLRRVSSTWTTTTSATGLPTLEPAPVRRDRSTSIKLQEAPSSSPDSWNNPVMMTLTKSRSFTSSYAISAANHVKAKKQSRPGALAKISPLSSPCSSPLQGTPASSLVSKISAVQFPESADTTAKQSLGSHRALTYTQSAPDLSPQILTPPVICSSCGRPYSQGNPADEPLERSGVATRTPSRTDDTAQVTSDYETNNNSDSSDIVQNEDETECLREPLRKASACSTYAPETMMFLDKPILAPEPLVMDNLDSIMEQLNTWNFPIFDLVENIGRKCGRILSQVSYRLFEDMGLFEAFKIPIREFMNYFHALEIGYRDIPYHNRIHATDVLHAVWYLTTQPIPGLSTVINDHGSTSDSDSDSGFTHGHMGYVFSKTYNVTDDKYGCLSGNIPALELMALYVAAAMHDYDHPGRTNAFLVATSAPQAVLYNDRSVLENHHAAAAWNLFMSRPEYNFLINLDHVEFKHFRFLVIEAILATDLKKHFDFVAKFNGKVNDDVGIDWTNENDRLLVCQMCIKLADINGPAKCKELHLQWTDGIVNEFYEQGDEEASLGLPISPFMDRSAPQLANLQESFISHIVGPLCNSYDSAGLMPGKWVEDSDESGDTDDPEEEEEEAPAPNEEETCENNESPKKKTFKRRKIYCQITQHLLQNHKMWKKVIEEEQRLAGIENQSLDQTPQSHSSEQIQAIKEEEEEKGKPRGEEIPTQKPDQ
Histamine H1 receptor, sequence (P35367 whole entry): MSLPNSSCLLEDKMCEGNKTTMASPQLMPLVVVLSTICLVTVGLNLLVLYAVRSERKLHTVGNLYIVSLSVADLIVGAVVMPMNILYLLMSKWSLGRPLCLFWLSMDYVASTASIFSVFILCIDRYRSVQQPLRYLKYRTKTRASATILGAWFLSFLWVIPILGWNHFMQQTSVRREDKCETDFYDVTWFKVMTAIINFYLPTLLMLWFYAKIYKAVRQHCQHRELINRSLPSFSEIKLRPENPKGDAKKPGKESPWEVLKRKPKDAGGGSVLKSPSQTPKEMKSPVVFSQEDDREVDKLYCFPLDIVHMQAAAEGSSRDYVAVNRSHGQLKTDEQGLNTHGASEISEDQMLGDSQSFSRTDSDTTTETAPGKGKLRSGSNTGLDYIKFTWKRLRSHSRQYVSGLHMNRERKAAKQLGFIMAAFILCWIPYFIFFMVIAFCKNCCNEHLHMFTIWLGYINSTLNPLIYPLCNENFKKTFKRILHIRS
Delta-type opioid receptor, sequence (P41143 whole entry): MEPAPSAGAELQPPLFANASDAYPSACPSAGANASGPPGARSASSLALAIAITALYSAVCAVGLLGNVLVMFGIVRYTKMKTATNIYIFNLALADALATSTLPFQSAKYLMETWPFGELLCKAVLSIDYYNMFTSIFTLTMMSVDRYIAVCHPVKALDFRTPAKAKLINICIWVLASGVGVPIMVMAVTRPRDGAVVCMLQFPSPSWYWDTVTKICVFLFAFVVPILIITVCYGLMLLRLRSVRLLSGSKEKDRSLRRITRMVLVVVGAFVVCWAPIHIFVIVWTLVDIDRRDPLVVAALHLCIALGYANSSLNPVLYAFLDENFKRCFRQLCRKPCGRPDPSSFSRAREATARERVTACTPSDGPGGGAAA
Muscarinic acetylcholine receptor M1, sequence (P11229 whole entry): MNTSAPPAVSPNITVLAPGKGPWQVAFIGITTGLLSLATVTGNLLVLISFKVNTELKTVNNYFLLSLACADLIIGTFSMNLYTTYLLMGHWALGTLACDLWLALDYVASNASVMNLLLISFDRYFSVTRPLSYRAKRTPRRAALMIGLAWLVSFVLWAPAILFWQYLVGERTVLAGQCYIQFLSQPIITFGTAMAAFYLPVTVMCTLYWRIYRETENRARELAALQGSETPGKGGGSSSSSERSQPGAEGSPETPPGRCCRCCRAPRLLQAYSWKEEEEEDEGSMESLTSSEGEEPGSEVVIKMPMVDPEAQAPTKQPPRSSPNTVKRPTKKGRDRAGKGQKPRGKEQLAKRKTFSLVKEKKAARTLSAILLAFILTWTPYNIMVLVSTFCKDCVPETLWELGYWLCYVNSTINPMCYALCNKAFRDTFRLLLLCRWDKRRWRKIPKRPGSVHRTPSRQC
Beta-2 adrenergic receptor, sequence (P07550 whole entry): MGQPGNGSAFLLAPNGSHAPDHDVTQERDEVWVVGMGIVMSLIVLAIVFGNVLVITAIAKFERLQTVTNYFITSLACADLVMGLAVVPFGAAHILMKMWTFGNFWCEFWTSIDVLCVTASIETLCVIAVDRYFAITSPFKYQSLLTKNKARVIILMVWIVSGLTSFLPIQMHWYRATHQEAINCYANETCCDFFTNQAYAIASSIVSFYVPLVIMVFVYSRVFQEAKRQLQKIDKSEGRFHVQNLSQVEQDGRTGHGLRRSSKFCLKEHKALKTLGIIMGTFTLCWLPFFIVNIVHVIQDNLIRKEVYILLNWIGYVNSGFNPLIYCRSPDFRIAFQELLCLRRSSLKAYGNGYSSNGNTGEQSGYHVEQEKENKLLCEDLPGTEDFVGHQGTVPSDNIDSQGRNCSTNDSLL

With `O=C(Nc1ccc(OC(F)F)nc1)NC1CCN(c2ncnc3c2nc(-c2ccccc2Cl)n3-c2ccc(Cl)cc2)CC1` the EC50 [1] was over 10 µM, the IC50 [1] was over 10 µM and the EC50 (D(2) dopamine receptor) was over 10 µM. The IC50 (D(2) dopamine receptor) was over 10 µM, the EC50 [2] was over 10 µM and the IC50 [2] was over 10 µM. It also gave an EC50 [3] of over 10 µM, an IC50 [3] of over 10 µM and an EC50 [4] of over 10 µM. The IC50 [4] was over 10 µM, the Activity (Cytochrome P450 1A2) was under 1% and the Activity (Cytochrome P450 3A4) was under 10%. For the same compound, the EC50 (Histamine H1 receptor) was over 10 µM, the IC50 (Histamine H1 receptor) was over 10 µM and the EC50 [5] was over 10 µM. The IC50 [5] was over 10 µM, the Activity (Mus musculus [6]) was “Active” and the EC50 (D(1A) dopamine receptor) was over 10 µM. For the same compound, the IC50 (D(1A) dopamine receptor) was over 10 µM, the EC50 (Glutamate NMDA receptor) was over 10 µM and the IC50 (Glutamate NMDA receptor) was over 10 µM. For the same compound, the Activity (Mus musculus [7]) was “Active”, the EC50 [8] was over 10 µM and the IC50 [8] was over 10 µM. The EC50 [9] was over 10 µM, the IC50 [9] was over 10 µM and the Cmax [10] was 940 ng/mL. For the same compound, the EC50 [11] was over 10 µM, the IC50 [11] was over 10 µM and the EC50 (Histamine H2 receptor) was over 10 µM. It also gave an IC50 (Histamine H2 receptor) of over 10 µM, an EC50 [12] of over 10 µM and an IC50 [12] of over 10 µM.
